Where two headings read alike, the source gives them in different places.

Data set [1] concerns nifedipine oxidation (NFO) activity. Type of data set: in vitro ADME, rat. The note with it: rat, probe nifedipine; for IC50: rat hepatic (liver) microsomes, IC50, NFO activity, Liver, ingredient, 10-min NADPH-fortified pre-incubation; for inhibition at 100 µM: rat hepatic and intestinal microsomes.
For data set [2] the following is noted: cited from earlier work; for Cmax: read-out: Cmax levels of plasma, rats orally treated with a single dose of 8 g/kg lyophilized SMS.
For data set [3], the system named is nifedipine oxidation (NFO) activities in rat intestinal microsomes. Format: in vitro ADME. The note with it: read-out: IC50, NFO activity, Intestine; ingredient; 10-min NADPH-fortified pre-incubation.
Data set [4] deals with T1, human CYP3A4 (Homo sapiens, UniProt P08684, S18F). Format: in vitro ADME. The note with it: for IC50: NFO activity; for Ratio IC50(+)/IC50(−): IC50 shift after 10-min pre-incubation; for Predicted threshold of unbound inhibitor concentration causing a 2-fold AUC increase: high-throughput method from IC50 values.
Data set [5] has as its system nifedipine oxidation (NFO) activities in rat hepatic microsomes. Type of data set: in vitro ADME. The note with it: read-out: IC50, NFO activity, Liver; ingredient; 10-min NADPH-fortified pre-incubation.
The nature of data set [6]: Literature pharmacokinetics of herbal ingredients in rats. Type of data set: in vivo. The note with it: SMS once daily, estimated from half-life.
For data set [7] the following is noted: rat plasma; nifedipine 3 mg/kg oral; control group (water).
Data set [8] addresses T1, human CYP3A4. As to the kind of experiment: Time-dependent inactivation kinetics of human CYP3A4. Format: in vitro ADME. In outline: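 Recombinant CYP3A4 was pre-incubated with NADPH and test compound (DMSO vehicle) for varying times, and residual NFO was measured. K_app is the slope of ln % remaining activity versus time. k_inact and K_I came from nonlinear fit of K_app = k_inact·I/(I+K_I), with double-reciprocal starting values. The partition ratio came from titrating remaining activity after 30-min incubation against inhibitor:CYP3A4 molar ratio. […] Means of three determinations.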

Data set [9] concerns the target T1, human CYP3A4. As to the kind of experiment: Dialysis experiment, remaining NFO activity. Format: in vitro ADME. The note with it: 30-min NADPH-fortified pre-incubation. In outline:
(§1)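 E. coli membranes co-expressing human CYP3A4 and CPR (20 nM) were incubated 30 min at 37 °C with 3–20 μM test compound and an NADPH-generating system (pH 7.4), with DMSO vehicle controls. They were dialysed (10 kDa) at 4 °C against phosphate/0.1 mM EDTA with three 30-min buffer changes. […] Means of three determinations.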

In data set [10] the target is T2, NADPH-P450 reductase (CPR) (Homo sapiens, UniProt P16435).
T2 sequence (P16435 1-677): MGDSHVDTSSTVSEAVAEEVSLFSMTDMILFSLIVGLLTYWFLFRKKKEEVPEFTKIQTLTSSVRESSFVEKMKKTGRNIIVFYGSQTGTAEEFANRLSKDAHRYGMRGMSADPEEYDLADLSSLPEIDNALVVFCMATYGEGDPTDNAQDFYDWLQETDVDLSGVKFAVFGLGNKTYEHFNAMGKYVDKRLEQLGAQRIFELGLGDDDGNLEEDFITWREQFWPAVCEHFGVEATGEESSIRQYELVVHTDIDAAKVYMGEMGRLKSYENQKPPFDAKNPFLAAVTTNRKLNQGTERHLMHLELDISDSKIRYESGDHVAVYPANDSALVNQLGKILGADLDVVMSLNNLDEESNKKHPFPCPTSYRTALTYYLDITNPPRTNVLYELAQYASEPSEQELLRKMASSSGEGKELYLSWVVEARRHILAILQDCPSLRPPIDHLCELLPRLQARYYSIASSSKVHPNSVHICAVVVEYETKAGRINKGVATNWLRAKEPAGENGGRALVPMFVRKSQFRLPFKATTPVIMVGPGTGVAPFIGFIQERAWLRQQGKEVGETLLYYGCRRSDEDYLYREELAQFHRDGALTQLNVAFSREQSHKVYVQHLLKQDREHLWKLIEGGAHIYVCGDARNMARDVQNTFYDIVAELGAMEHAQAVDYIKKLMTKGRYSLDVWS
Nature of the data set: Dialysis experiment, CPR activity. Type of data set: in vitro ADME. The note with it: recombinant CYP3A4 system. A digest of the protocol:
as §1

The mark [11] stands for this setting: IC50(+), 10-min NADPH-fortified pre-incubation.
Where [12] appears, read: IC50(−), without pre-incubation.
[13] abbreviates: rats treated with 8 g/kg lyophilized SMS.
[14] abbreviates: linear regression of double reciprocal plots (r = 0.97).
[15] abbreviates: nonlinear regression analysis (r = 0.98).

Consider `CC(C)=CCC[C@](C)(O[C@@H]1O[C@H](CO[C@@H]2O[C@H](CO)[C@@H](O)[C@H](O)[C@H]2O)[C@@H](O)[C@H](O)[C@H]1O)[C@H]1CC[C@]2(C)[C@@H]1[C@H](O)C[C@@H]1[C@@]3(C)CC[C@H](O[C@@H]4O[C@H](CO)[C@@H](O)[C@H](O)[C@H]4O[C@@H]4O[C@H](CO)[C@@H](O)[C@H](O)[C@H]4O)C(C)(C)[C@@H]3CC[C@]12C` [Ginsenoside Rb1, ginsenoside Rb1], for which the IC50 (as a rule, the concentration that gives 50% inhibition) in [1] is > 100 µM.
On to `CC(C)=CCC/C(C)=C/COc1c2ccoc2cc2oc(=O)ccc12` [Bergamottin, bergamottin, reference compound], for which the tmax in data set [2] (rats) is listed as 0.5 h.
Take `COc1cc2c(c(OC)c1OC)-c1c(cc3c(c1OC)OCO3)CC(C)C(C)C2` (centres unmarked) [Schisandrin B]: the concentration for half-maximal inhibition (IC50) in data set [3] was determined as 8.9 ± 1.4 µM; on human CYP3A4 [4] (setting [11]), 1.5 ± 0.2 µM; against human CYP3A4 [4] (setting [12]) it was 6.1 ± 1.4 µM. Besides, on human CYP3A4 [4], the “Ratio IC50(+)/IC50(−)” value is 0.25. Besides, at human CYP3A4 [4], the “Predicted threshold of unbound inhibitor concentration causing a 2-fold AUC increase” value is on record as 7.69 nM. For the same compound, the tmax in data set [2] (SMS (8 g/kg)-treated rats) is on record as 1.6 h; in data set [2] (Schisandra Fructus extract (5 g/kg)-treated rats), 4.1 h. Besides, the half-life (in general, the time in which the quantity being followed falls by half) in data set [2] (setting [13]) is reported as 7 h. The Cmax (usually the maximum level reached in the sampled fluid or tissue) in [2] was 28.6 nM.
As to `CC1(C)CCC[C@](C)([C@H]2CC[C@]3(C)[C@@H]2[C@H](O)C[C@@H]2[C@@]4(C)CC[C@H](O)C(C)(C)[C@@H]4[C@@H](O)C[C@]23C)O1` [Panaxatriol, panaxatriol], the IC50 in data set [1] is > 100 µM.
`C[C@@H]1CC[C@@]2(OC1)O[C@H]1C[C@H]3[C@@H]4CC=C5C[C@@H](O)C[C@@H](O[C@@H]6O[C@H](C)[C@H](O)[C@H](O[C@@H]7OC[C@@H](O)[C@H](O)[C@H]7O)[C@H]6O[C@@H]6O[C@@H](C)[C@H](O)[C@@H](O)[C@H]6O)[C@]5(C)[C@H]4CC[C@]3(C)[C@H]1[C@@H]2C` [Ophiopogonin D, ophiopogonin D]: the half-maximal inhibitory concentration (IC50) in [3] and in data set [5] was > 100 µM in each case.
On to `C[C@@H]1CC[C@@]2(OC1)O[C@H]1C[C@H]3[C@@H]4CC=C5C[C@@H](O)C[C@@H](O)[C@]5(C)[C@H]4CC[C@]3(C)[C@H]1[C@@H]2C` [Ruscogenin, ruscogenin], for which, in data set [1], the IC50 was > 100 µM and the inhibition – broadly, the relative decrease from the control value, in per cent – at 100 µM is ≤ 50%.
Take `CC(C)=CCC[C@](C)(O[C@@H]1O[C@H](CO)[C@@H](O)[C@H](O)[C@H]1O)[C@H]1CC[C@]2(C)[C@@H]1[C@H](O)C[C@@H]1[C@@]3(C)CC[C@H](O[C@@H]4O[C@H](CO)[C@@H](O)[C@H](O)[C@H]4O[C@@H]4O[C@H](CO)[C@@H](O)[C@H](O)[C@H]4O)C(C)(C)[C@@H]3CC[C@]12C` [Ginsenoside Rd, ginsenoside Rd]: in data set [1], it took 80.2 ± 33.3 µM to reach half-maximal inhibition (IC50).
`COc1cc2c(c(OC)c1OC)-c1c(cc3c(c1OC)OCO3)C[C@H](C)[C@](C)(O)[C@H]2OC(=O)c1ccccc1` [Schisantherin A, schisantherin A]: in data set [6], the “time required for accumulating to reach the steady-state” value was “at least 8 days”. In addition, the 50% inhibitory concentration (IC50) against human CYP3A4 [4] (setting [11]) was found to be 0.06 ± 0.01 µM. For the same compound, half-maximal inhibition on human CYP3A4 [4] (setting [12]) (IC50) required 0.17 ± 0.05 µM. On human CYP3A4 [4], the “Ratio IC50(+)/IC50(−)” value is recorded as 0.35 and the “Predicted threshold of unbound inhibitor concentration causing a 2-fold AUC increase” value is listed as 0.34 nM. The tmax in data set [2] (SMS (8 g/kg)-treated rats) was 2.3 h. For the same compound, the half-life in data set [2] (setting [13]) is given as 30 h. In addition, the Cmax in data set [2] was 7.1 nM.
Turning to `COc1cc(C[C@H]2C(=O)OC[C@@H]2Cc2ccc(OC)c(OC)c2)ccc1O` [Arctigenin], in [1], the half-inhibitory concentration (IC50) is > 100 µM and the inhibition at 100 µM is ≤ 50%.
For `COC(=O)c1c(C)nc(C)c(C(=O)OC)c1-c1ccccc1[N+](=O)[O-]` [Dehydronifedipine], in [7], the “AUC0−t of dehydronifedipine” value was 100 ± 10 ng·h/mL, the “AUC0−∞ of dehydronifedipine” value is 130 ± 10 ng·h/mL, the Cmax of dehydronifedipine turned out to be 40 ± 10 ng/mL and the t1/2 of dehydronifedipine was determined as 2.36 ± 0.33 h. The tmax of dehydronifedipine in data set [7] was found to be 0.54 ± 0.10 h.
Consider `CC(C)=CCC[C@](C)(O)[C@H]1CC[C@]2(C)[C@@H]1[C@H](O)C[C@@H]1[C@@]3(C)CC[C@H](O)C(C)(C)[C@@H]3[C@@H](O)C[C@]12C` [Protopanaxatriol, protopanaxatriol], for which the IC50 in [3] and in data set [5] was > 100 µM in each case.
Take `Cc1c(O)c(C)c2c(c1O)C(=O)[C@H](Cc1ccc3c(c1)OCO3)CO2` [Methylophiopogonanone A, methylophiopogonanone A]: the partition ratio on human CYP3A4 [8] (30 min incubation, molar ratio metabolized per CYP3A4 inactivated) is recorded as 54. Besides, at human CYP3A4 [8] (30 min incubation, titration of remaining NFO activity), the turnover number was found to be 55. In addition, the “apparent KI” value on human CYP3A4 [8] (setting [14]) turned out to be 9.1 µM; on human CYP3A4 [8] (setting [15]) it was 13.3 ± 5.9 µM. The kinact (commonly the maximal first-order rate at which the target is inactivated) on human CYP3A4 [8] (setting [14]) worked out at 0.058 min⁻¹; at human CYP3A4 [8] (setting [15]), 0.068 ± 0.009 min⁻¹. The “predicted threshold for causing a 2-fold increase in AUC” value on human CYP3A4 [8] (using inhibition constants (inactivation kinetics)) is reported as 79.7 nM. Moreover, the IC50 in data set [3] came out at 11.6 ± 0.7 µM; on human CYP3A4 [4] (10-min NADPH-fortified pre-incubation), 17.4 ± 2.1 µM; on human CYP3A4 [4] (without pre-incubation), 36.5 ± 7 µM; in data set [5], 16.8 ± 2.6 µM. Also, the “inhibition of NFO after dialysis” value at human CYP3A4 [9] is “could not be restored”. Further, the “Ratio IC50(+)/IC50(−)” value on human CYP3A4 [4] worked out at 0.48. Moreover, the “Predicted threshold of unbound inhibitor concentration causing a 2-fold AUC increase” value on human CYP3A4 [4] is reported as 45.0 nM. For the same compound, the half-life in data set [2] (rats treated with Qingzao Jiufei decoction (4.6 g/kg)) is 8 to 9 h. In addition, the “CPR activity before or after dialysis” value in data set [10] is recorded as “not affected”.
